Experimental findings from ChEMBL document CHEMBL1126647, “Fluorine-18-labeled progestin ketals: synthesis and target tissue uptake selectivity of potential imaging agents for receptor-positive breast tumors” (J Med Chem, 1993) are described below.

Type in all cases: functional, tissue-based
Assay [1] addresses T1, Progesterone receptor (Rattus norvegicus) (UniProt Q63449).
T1 sequence (whole entry): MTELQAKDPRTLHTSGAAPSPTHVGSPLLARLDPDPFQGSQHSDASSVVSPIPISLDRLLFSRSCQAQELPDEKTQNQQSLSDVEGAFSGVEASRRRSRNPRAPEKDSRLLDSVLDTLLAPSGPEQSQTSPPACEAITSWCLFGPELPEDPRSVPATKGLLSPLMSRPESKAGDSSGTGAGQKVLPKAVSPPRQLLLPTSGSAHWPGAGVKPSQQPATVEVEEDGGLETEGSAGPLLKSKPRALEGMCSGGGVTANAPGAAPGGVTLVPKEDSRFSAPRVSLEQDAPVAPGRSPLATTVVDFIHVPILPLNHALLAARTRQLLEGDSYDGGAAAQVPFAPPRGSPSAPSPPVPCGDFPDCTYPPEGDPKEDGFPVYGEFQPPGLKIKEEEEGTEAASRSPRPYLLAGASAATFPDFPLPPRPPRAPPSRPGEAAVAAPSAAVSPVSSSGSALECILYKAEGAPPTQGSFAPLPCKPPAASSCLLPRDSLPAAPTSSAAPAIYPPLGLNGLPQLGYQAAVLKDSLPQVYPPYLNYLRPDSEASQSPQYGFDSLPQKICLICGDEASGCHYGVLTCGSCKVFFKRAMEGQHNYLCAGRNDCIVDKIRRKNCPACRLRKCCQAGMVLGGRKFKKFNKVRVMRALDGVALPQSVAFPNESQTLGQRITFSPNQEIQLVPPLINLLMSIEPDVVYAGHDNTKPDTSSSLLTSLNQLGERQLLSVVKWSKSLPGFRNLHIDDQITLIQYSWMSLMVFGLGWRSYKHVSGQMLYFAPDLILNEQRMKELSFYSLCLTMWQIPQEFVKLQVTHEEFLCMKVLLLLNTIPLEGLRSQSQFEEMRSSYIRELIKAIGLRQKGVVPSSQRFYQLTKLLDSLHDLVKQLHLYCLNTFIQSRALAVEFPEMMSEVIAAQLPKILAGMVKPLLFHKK
As to the kind of experiment: Tissue distribution in lung 3 hr after [18F]4 injection into estrogen-primed immature rats. In outline:
(§1)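 Immature female Sprague-Dawley rats, estradiol-primed (5 μg s.c. in 20% ethanol/sunflower oil, two successive days, used 24 h later). Tracer (30 Ci/mmol) in 10% ethanol/saline was injected iv into the tail vein under ether anesthesia. Animals were decapitated 3 h postinjection; organs weighed and gamma-counted. %ID/g, mean ± SD, n = 5.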

For assay [2], the target named is T1, Progesterone receptor (Rattus norvegicus). As to the kind of experiment: Tissue distribution in bone 3 hr after [18F]4 injection into estrogen-primed immature rats. The conditions noted are these: Bone element. The essentials: as §1
For assay [3] the target is unchanged. In words: Tissue distribution in blood 1 hr after [18F]4 injection into estrogen-primed immature rats at normal dose. In outline:
(§2)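 Female Sprague-Dawley rats, 23 days old, primed with estradiol 5 μg s.c. in 20% ethanol/sunflower oil on two days and used 24 h later. Under ether, they received 51 μCi tracer (30 Ci/mmol) iv via the tail vein in 0.1 mL 10% ethanol/saline. Killed by decapitation at 1 h; tissues weighed and gamma-counted. Results as %ID/g or tissue ratios, mean ± SD, n = 5.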

Assay [4] has the same target. As to the kind of experiment: Tissue distribution in muscle 1 hr after [18F]4 injection into estrogen-primed immature rats at normal dose. In outline:
as §2

For assay [5] the target is unchanged. As to the kind of experiment: Tissue distribution in uterus/muscle 1 hr after [18F]4 injection into estrogen-primed immature rats co-injected ORG 2058 (uterine uptake blocker). In outline:
(§3)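 Blocking group: estrogen-primed immature female Sprague-Dawley rats (estradiol 5 μg s.c. ×2 days, used 24 h later). ORG 2058 18 μg was co-injected with the tracer dose iv via tail vein, 0.2 mL injection volume in 10% ethanol/saline. Killed 1 h later; tissues weighed and gamma-counted. Results as %ID/g or ratios, mean ± SD, n = 5.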

For assay [6] the target is unchanged. As to the kind of experiment: Tissue distribution in blood 1 hr after [18F]4 injection into estrogen-primed immature rats co-injected uterine uptake blocker (ORG 2058). The essentials:
as §3

For assay [7] the target is unchanged. In words: Tissue distribution in uterus/muscle 3 hr after [18F]4 injection into estrogen-primed immature rats. In outline:
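Immature female Sprague-Dawley rats (23 days old) were primed with 5 μg estradiol in 20% ethanol/sunflower oil s.c. on two successive days and used 24 h after the last injection. The 18F tracer (51 μCi, specific activity 30 Ci/mmol) in 10% ethanol/saline was given iv in the tail vein under ether anesthesia. Rats were decapitated at 3 h, and organs were weighed and gamma counted. Ratio of %ID/g, n = 5.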

For assay [8] the target is unchanged. As to the kind of experiment: Tissue distribution in fat 1 hr after [18F]4 injection into estrogen-primed immature rats at low dose. The conditions noted are these: Adipose tissue. In outline: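 Estrogen-primed immature female Sprague-Dawley rats (estradiol 5 μg s.c. daily ×2, used 24 h later) were given a reduced tracer dose of 30 μCi in 0.04 mL 10% ethanol/saline, tail vein iv, under ether. Decapitated at 1 h; organs weighed and gamma-counted. Results as %ID/g or uterus/tissue ratio, mean ± SD, n = 5.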

Assay [9] shares this target. As to the kind of experiment: Tissue distribution in blood 3 hr after [18F]-4 injection into estrogen-primed immature rats. The essentials:
as §1

SMILES strings stand for the structures.

Take `CC(=O)[C@@]12O[C@](C)(c3ccc(F)cc3)O[C@@H]1CC1C3CCC4=CC(=O)CC[C@]4(C)C3CC[C@@]12C` (stereo partly drawn): the Injected dose/g in [1] amounted to 0.91%; in assay [2], 1.69%; in [3], 0.47%; in assay [4], 0.82%; in [6], 0.43%; in assay [8], 5.39%. In assay [9], this compound came in with an Injected dose/g of 0.28%. Moreover, the uterus/muscle ratio in [5] worked out at 1.69; in assay [7] it was 4.61.

In the case of `C[C@@]1(c2ccc(F)cc2)O[C@@H]2CC3C4CCC5=CC(=O)CC[C@@H]5C4CC[C@]3(C)[C@]2(C(=O)CO)O1` (stereo partly drawn), the Injected dose/g in assay [1] was 0.22%; in assay [2], 0.64%; in assay [3] it was 0.26%; in [4] it was 0.44%; in assay [6], 0.23%; in assay [8] it was 3.78%. In [9], this compound had an Injected dose/g of 0.1%. Also, the uterus/muscle ratio stood at 2.42 in [5] and 27.9 in [7].
